19 compounds from ChEMBL document CHEMBL2346575, “Potential CRF1R PET imaging agents: 1-fluoroalkylsubstituted 5-halo-3-(arylamino)pyrazin-2(1H)-ones” (Bioorg Med Chem Lett, 2013) can be followed below.

The subject of one data set is Cerebellum. Kind of data set: Drug uptake in rat cerebellum after 30 mins. Particulars: in vivo, 0.5 h. The data set is classed as ADME, tissue-based.
The test system of another data set is Cortex. Put plainly: Drug uptake in rat cortex after 30 mins. Particulars: in vivo, 0.5 h. It is filed as ADME, tissue-based.
Data set [1] is described as follows: Metabolic stability in baboon after 9 mins. The settings on record: in vivo, read-out: Stability. It is filed as ADME, organism-based, Papio.
Data set [2] in a line: Lipophilicity, log D of the compound in octanol-phosphate buffer at pH 7.4 after 30 to 40 mins by shake flask method. The data set is classed as physicochemical. The method in brief: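 Phosphate buffer (25 mM, pH ~7.4) and octanol were pre-saturated overnight. Sample (1.0 mg) in 1 mL octanol added to 50 mL octanol-saturated buffer, shaken hard 30–40 min, then left until the layers separated. Each phase analyzed twice by HPLC.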

The target of data set [3] is T1, Corticotropin-releasing factor receptor 1 (Rattus norvegicus, UniProt P35353).
T1 sequence (P35353 whole entry): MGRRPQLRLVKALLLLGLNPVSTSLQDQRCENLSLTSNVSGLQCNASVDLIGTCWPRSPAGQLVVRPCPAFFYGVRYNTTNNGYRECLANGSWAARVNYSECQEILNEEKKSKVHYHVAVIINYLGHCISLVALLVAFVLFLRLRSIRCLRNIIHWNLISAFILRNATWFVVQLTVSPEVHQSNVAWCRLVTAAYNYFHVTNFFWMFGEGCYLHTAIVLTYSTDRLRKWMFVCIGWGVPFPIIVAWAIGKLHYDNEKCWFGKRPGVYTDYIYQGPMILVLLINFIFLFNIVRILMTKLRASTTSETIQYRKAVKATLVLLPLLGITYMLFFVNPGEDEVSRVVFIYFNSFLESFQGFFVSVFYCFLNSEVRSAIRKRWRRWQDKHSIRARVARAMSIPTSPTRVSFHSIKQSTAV
Kind of data set: Displacement of [125I]-o-CRF from CRF1 receptor in rat frontal cortex homogenate after 2 hrs by gamma counting. It is filed as tissue-based. The method in brief: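 Rat frontal cortex, thawed in 50 mM HEPES (pH 7.0 at 23 °C) with 10 mM MgCl2, 2 mM EGTA and protease inhibitors, then homogenized, spun twice at 32,000×g for 30 min and stored at -70 °C. Membranes (25 µg/well) incubated with 150 pM 125I-o-CRF and test drug, 2 h at 21 °C. Filtered on PEI-treated GF/B, washed with cold PBS/0.01% Triton X-100. Nonspecific binding with 1 µM DMP696.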
In general terms: In a radioligand displacement assay an active substance lowers the binding of a labelled ligand.

Data set [4] is described as follows: Metabolic stability in baboon after 13 mins. The data set is classed as ADME, organism-based, Papio. The settings on record: in vivo, read-out: Stability.
A short description of data set [5]: Drug uptake in rat pituitary gland. It is filed as ADME, tissue-based. The settings on record: in vivo.

For `COCCN(CCOC)c1nc(C)nc2c(-c3ccc([76Br])cc3Cl)c(C)nn12`, the Drug uptake with Cerebellum is 0.29 % ID/g; in the data set on Cortex, 0.32 % ID/g. On to `CCCN(CCC)c1cc(C)nc2c(-c3ccc(N(C)[11CH3])nc3)c(C)nn12`, for which, in data set [1], the remaining at 0.15 h stood at 50%. `COc1cc(C)c(Nc2nc(Cl)cn([C@@H](COCCF)C3CC3)c2=O)cc1C`: in data set [2], the logD was 4.6. Moreover, the IC50 in data set [3] stood at 0.46 nM. The corresponding values for `COc1cc(Cl)c(Nc2nc(Cl)cn([C@@H](COCCF)C3CC3)c2=O)c(Cl)c1` are 4 and 0.6 nM.

For the compound `COc1cc(Cl)c(Nc2nc(Br)cn([C@@H](COCCF)C3CC3)c2=O)c(Cl)c1`, the logD in data set [2] amounted to 4.1. The compound further registered an IC50 in data set [3] of 0.46 nM. With `COc1cc(Cl)c(Nc2nc(C#N)cn([C@@H](COCCF)C3CC3)c2=O)c(Cl)c1`, the logD in data set [2] amounted to 3.4. Further, the IC50 in data set [3] is 7.7 nM. The corresponding values for `COc1nc(Cl)nc(C)c1Nc1nc(Cl)cn([C@@H](COCCF)C2CC2)c1=O` are 3.3 and 19 nM.

Regarding `COc1nc(Cl)nc(C)c1Nc1nc(Br)cn([C@@H](COCCF)C2CC2)c1=O`, the logD in data set [2] was 3.4. Further, the concentration for half-maximal inhibition (IC50) in data set [3] is 14 nM. For `Cc1cc(C#N)cc(Cl)c1Nc1nc(Cl)cn([C@@H](COCCF)C2CC2)c1=O`, in data set [2], the logD was 3.7. Besides, in data set [3], the IC50 amounted to 4.5 nM. `Cc1cc(C#N)cc(C)c1Nc1nc(Cl)cn([C@@H](COCCF)C2CC2)c1=O`: in data set [2], the logD stood at 3.4. Further, the IC50 in data set [3] stood at 7.4 nM. In the same order, the values of `N#Cc1cc(Cl)c(Nc2nc(Cl)cn([C@@H](COCCF)C3CC3)c2=O)c(Cl)c1` are 3.6 and 5 nM. With `COc1cc(Cl)c2c(c1)CCN2c1nc(Cl)cn([C@@H](COCCF)C2CC2)c1=O`, the logD in data set [2] is 4. Moreover, in data set [3], the IC50 came out at 3.2 nM. The compound `N#Cc1cc(F)c(Nc2nc(Cl)cn([C@@H](COCCF)C3CC3)c2=O)cc1F` yielded a logD in data set [2] of 4.6. Also, in data set [3], the half-maximal inhibitory concentration (IC50) was over 1000 nM. The corresponding values for `COc1cc(C)c(Nc2nc(Cl)cn([C@@H](CF)C3CC3)c2=O)cc1C` are 4.5 and 1.1 nM. The corresponding values for `COc1cc(C)c(Nc2nc(C)cn([C@@H](CF)C3CC3)c2=O)cc1C` are 4.2 and 0.61 nM. Take `COc1nc(C)c(Nc2nc(C)cn([C@@H](CF)C3CC3)c2=O)cc1C`: the logD in data set [2] is 4.1. The compound also gave an IC50 in data set [3] of 4.7 nM.

In data set [2], `COc1nc(C)c(Nc2nc(Cl)cn(C(CCF)C3CC3)c2=O)c(OC)n1` (racemic) registered a logD of 2.9. The half-maximal inhibitory concentration (IC50) in data set [3] is 53 nM. Consider `COCCN(CCO[11CH3])c1cc(C)nc2c(-c3ccc(N(C)C)nc3)c(C)nn12` [[11C]DMP696], for which, in data set [4], the remaining at 13 min was found to be 50%.

Turning to `CCN(CCCC[18F])c1nc(C)nc2c1c(C)cn2-c1c(C)cc(C)cc1C` [[18F]FBPPA], the Drug uptake in data set [5] amounted to 5.59%.

A word on the logD: it is lipophilicity at a set pH, counting ionised and neutral species. Low values mean a more hydrophilic compound, high ones a more lipophilic compound. Broadly, the IC50 is the point on the concentration scale where inhibition reaches its midpoint. High values mean weaker potency, low ones greater potency.
